Laboratory results published in ChEMBL document CHEMBL4673268, “The optimization of a novel selective antagonist for human M muscarinic acetylcholine receptor” (Bioorg Med Chem Lett, 2020).
pIC50, pKi: −log10 of the molar value. The source made the active and inactive calls. No cut-off for these calls is given here.

What was measured:
[1] = biological target: Muscarinic acetylcholine receptors; M2 & M3 (Homo sapiens) (UniProt P20309+P08172); assay: Selectivity for human muscarinic M2 receptor over muscarinic M3 receptor (unknown origin); format: protein assay
[2] = biological target: Muscarinic acetylcholine receptor M2 and M4 (Homo sapiens) (UniProt P08173+P08172); assay: Selectivity for human muscarinic M2 receptor over muscarinic M4 receptor (unknown origin); format: protein assay
[3] = biological target: Muscarinic acetylcholine receptors; M1 & M2 (Homo sapiens) (UniProt P11229+P08172); assay: Selectivity for human muscarinic M2 receptor over muscarinic M1 receptor (unknown origin); format: protein assay
[4] = biological target: T1, Muscarinic acetylcholine receptor M2 (Homo sapiens) (UniProt P08172); assay: Antagonist activity at muscarinic M2 receptor (unknown origin) at 100 uM by acetylcholine titration assay; settings: filed as antagonist
T1 sequence (whole entry): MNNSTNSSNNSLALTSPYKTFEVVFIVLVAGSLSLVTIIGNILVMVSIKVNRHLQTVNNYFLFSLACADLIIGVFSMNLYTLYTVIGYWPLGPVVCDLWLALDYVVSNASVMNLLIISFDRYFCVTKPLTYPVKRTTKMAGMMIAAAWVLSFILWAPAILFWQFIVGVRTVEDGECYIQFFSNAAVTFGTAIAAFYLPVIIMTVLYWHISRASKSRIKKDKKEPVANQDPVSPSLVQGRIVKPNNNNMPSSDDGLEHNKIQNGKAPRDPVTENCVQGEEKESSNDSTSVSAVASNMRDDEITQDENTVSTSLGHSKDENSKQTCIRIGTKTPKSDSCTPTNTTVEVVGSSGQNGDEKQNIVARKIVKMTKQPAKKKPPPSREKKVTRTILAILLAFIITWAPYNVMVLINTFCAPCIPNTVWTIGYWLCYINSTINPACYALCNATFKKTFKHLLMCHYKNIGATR
How it was run: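 Acetylcholine titration curves were run in a radioligand binding format, without and with test ligand at 100 μM. A rightward shift of the ACh curve was taken to indicate negative allosteric modulation, and no shift to indicate orthosteric antagonism.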

[5] = biological target: T2, Muscarinic acetylcholine receptor M4 (Homo sapiens, UniProt P08173); assay: Displacement of [3H]-NMS from muscarinic M4 receptor (unknown origin) expressed in CHO-K1 cell membranes assessed as inhibition constant by radioligand competition analysis; set-up: species or system Cell membrane
T2 sequence (P08173 whole entry): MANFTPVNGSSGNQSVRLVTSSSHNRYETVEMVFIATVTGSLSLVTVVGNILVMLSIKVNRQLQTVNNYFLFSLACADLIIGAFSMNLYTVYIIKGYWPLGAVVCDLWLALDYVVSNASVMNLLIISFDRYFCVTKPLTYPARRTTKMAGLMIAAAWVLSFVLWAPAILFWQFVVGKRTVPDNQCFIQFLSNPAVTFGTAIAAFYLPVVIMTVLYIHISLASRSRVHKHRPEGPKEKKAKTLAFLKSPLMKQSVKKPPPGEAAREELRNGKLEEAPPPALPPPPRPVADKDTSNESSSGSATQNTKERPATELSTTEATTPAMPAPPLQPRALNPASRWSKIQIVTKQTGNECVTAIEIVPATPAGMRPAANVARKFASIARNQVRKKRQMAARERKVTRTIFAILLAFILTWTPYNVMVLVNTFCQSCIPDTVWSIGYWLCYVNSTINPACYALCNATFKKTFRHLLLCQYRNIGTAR
How it was run: (§1)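 Inhibition constants came from radioligand competition binding. Acetylcholine and atropine were included as positive controls for competitive binding. Values are given as mean ± SEM.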

[6] = biological target: Muscarinic acetylcholine receptor M3 (Homo sapiens, UniProt P20309); assay: Displacement of [3H]-NMS from muscarinic M3 receptor (unknown origin) expressed in CHO-K1 cell membranes assessed as inhibition constant by radioligand competition analysis; set-up: species or system Cell membrane; how it was run: as §1
[7] = biological target: T3, Muscarinic acetylcholine receptor M2 (Homo sapiens, UniProt P08172); assay: Displacement of [3H]-NMS from muscarinic M2 receptor (unknown origin) expressed in CHO-K1 cell membranes assessed as inhibition constant by radioligand competition analysis; set-up: species or system Cell membrane
T3 sequence (P08172 whole entry): T1 sequence (whole entry)

[8] = biological target: T4, Muscarinic acetylcholine receptor M1 (Homo sapiens, UniProt P11229); assay: Displacement of [3H]-NMS from muscarinic M1 receptor (unknown origin) expressed in CHO-K1 cell membranes assessed as inhibition constant by radioligand competition analysis; set-up: species or system Cell membrane; how it was run: as §1
T4 sequence (P11229 whole entry): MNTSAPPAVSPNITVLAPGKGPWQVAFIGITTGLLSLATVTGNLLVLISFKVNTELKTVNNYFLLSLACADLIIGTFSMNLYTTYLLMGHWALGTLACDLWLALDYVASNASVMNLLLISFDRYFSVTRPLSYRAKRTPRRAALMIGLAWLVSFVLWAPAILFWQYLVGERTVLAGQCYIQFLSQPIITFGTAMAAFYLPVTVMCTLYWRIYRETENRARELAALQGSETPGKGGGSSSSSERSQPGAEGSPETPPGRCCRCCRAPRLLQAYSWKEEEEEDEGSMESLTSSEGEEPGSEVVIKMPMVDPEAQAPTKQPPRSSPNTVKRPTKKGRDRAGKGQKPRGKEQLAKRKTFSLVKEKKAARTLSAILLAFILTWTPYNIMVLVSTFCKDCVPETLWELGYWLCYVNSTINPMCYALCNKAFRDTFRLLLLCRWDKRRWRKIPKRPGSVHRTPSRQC

[9] = biological target: T3, Muscarinic acetylcholine receptor M2; assay: Antagonist activity at human muscarinic M2 receptor expressed in CHO cells co-expressing Galpha15 assessed as inhibition of acetylcholine-induced calcium mobilization relative to acetylcholine; format: functional, cell-based

Chain of Muscarinic acetylcholine receptor M3 (P20309 whole entry): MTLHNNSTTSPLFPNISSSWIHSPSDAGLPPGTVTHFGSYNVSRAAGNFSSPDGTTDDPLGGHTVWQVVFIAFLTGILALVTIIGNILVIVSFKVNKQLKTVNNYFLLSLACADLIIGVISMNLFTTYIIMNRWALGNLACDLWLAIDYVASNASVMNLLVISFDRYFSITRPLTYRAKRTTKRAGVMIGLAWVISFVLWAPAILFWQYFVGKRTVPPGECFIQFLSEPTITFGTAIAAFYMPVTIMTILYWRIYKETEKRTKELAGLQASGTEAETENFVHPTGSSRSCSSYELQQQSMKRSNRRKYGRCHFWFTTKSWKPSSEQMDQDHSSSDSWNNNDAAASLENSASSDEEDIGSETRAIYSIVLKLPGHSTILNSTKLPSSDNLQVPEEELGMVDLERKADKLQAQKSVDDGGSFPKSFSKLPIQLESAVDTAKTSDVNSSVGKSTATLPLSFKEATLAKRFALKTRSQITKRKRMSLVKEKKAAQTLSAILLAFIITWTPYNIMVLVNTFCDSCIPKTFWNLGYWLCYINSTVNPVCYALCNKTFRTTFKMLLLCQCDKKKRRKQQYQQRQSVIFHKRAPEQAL
Chain of Muscarinic acetylcholine receptors; M2 & M3 (Homo sapiens) (P20309 whole entry, looked up, one chain of several): as the sequence (P20309 whole entry) above

## O=C(CCN1CCCc2ccccc21)Nc1cccc2cccnc12
[1]
  Ratio: > 250
[2]
  Ratio: 30
[3]
  Ratio: 8
[4]
  Activity: Active
[5]
  pKi: 4.74
[6]
  pKi: < 4.00
[7]
  pKi: 6.21
[8]
  pKi: 5.31
[9]
  pIC50: 6.32
